# Measurements taken from ChEMBL document CHEMBL3091328, “Synthesis, DNA-binding abilities and anticancer activities of triazole-pyrrolo[2,1-c][1,4]benzodiazepines hybrid scaffolds” (Bioorg Med Chem Lett, 2013).
# Activity calls are given as the source filed them. The rule behind the calls is not given here.
# Test system: Escherichia coli
# Experiment: Binding affinity to Escherichia coli pBR322 DNA assessed as DNA unwinding at 10 to 1000 uM after 12 hrs by agarose gel electrophoresis
# Conditions: not given
# Method in brief: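 Negatively supercoiled pBR322 plasmid (0.4 μg) incubated 12 h in TE buffer with increasing compound concentrations (0–1000 μM); samples run 2.5 h on 1% agarose gel; unwinding read as reduced mobility.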
row,SMILES,Activity
1,COc1cc2c(cc1OC/C=C\Cn1cc(-c3ccccc3)nn1)N=C[C@@H]1CCCN1C2=O,Active

# Test system: not listed separately
# Experiment: Cytotoxicity against human skin fibroblasts assessed as cell survival at 5 uM after 24 hrs by MTT assay relative to control
# Design: species or system Skin fibroblast
# Conditions: read-out: Survival
# Method in brief: (§1)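 Cells exposed to agent at 5 µM for 24 h, then growth and viability measured by MTT assay. Survival given as percent of untreated control.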
row,SMILES,"viability at 24 h, 5 µM [%]"
1,COc1cc2c(cc1O)N=C[C@@H]1CCCN1C2=O,89.7
2,COc1cc2c(cc1OC/C=C\Cn1cc(-c3ccccc3)nn1)N=C[C@@H]1CCCN1C2=O,87.7

# Test system: A-375
# Experiment: Induction of apoptosis in human A375 cells assessed as decrease in Bcl-XL protein level at 5 uM after 24 hrs by Western blotting analysis
# Format: functional, cell-based
# Conditions: not given
# Method in brief: (§2)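 Lysates from A375 cells exposed 24 h to 5 μM, or to a range of concentrations, immunoblotted with specific antibodies against Bcl-2, Bcl-xL, Bax, Bad, caspase-3 and PARP; actin probed as loading control; three separate experiments.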
row,SMILES,Activity
1,COc1cc2c(cc1OC/C=C\Cn1cc(-c3ccccc3)nn1)N=C[C@@H]1CCCN1C2=O,Active

# Test system: A-375
# Experiment: Cytotoxicity against human A375 cells assessed as cell survival after 12 to 24 hrs by MTT assay relative to control
# Format: functional, cell-based
# Conditions: not given
# Method in brief: (§3)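 A375 cells seeded at 10,000 per well, attached overnight, then exposed in triplicate to 0, 1, 3 or 5 μM for 0, 12 or 24 h; viability by MTT absorbance versus untreated control; IC50 taken as mean of dose-response curves from three experiments.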
row,SMILES,Activity
1,COc1cc2c(cc1OC/C=C\Cn1cc(-c3ccccc3)nn1)N=C[C@@H]1CCCN1C2=O,Dose-dependent effect

# Test system: A-375
# Experiment: Cytotoxicity against human A375 cells assessed as cell survival at 1 to 5 uM after 12 hrs by MTT assay relative to control
# Format: functional, cell-based
# Conditions: not given
# Method in brief: as §3
row,SMILES,Activity
1,COc1cc2c(cc1OC/C=C\Cn1cc(-c3ccccc3)nn1)N=C[C@@H]1CCCN1C2=O,inactive

# Test system: A-375
# Experiment: Upregulation of p53 mRNA expression in human A375 cells at 5 uM after 24 hrs by RT-PCR analysis
# Format: functional, cell-based
# Conditions: not given
# Method in brief: (§4)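 A375 cells treated 24 h at 5 μM; p53, p21, p27 and cyclin D1 transcripts quantified by qPCR, normalised to β-actin in each sample, compared with control.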
row,SMILES,Activity
1,COc1cc2c(cc1OC/C=C\Cn1cc(-c3ccccc3)nn1)N=C[C@@H]1CCCN1C2=O,Active

# Test system: A-375
# Experiment: Cell cycle arrest in human A375 cells assessed as accumulation at G2/M phase after 24 hrs by propidium iodide staining-based flow cytometry (reference value: 15.2 +/- 0.6%)
# Format: functional
# Conditions: not given
row,SMILES,Activity [%]
1,COc1cc2c(cc1OC/C=C\Cn1cc(-c3ccccc3)nn1)N=C[C@@H]1CCCN1C2=O,2.2

# Test system: A549
# Experiment: Cytotoxicity against human A549 cells assessed as cell survival at 5 uM after 24 hrs by MTT assay relative to control
# Format: functional
# Conditions: A549, 24 h, read-out: Survival
# Method in brief: as §1
row,SMILES,viability at 5 µM [%]
1,COc1cc2c(cc1O)N=C[C@@H]1CCCN1C2=O,85.4
2,COc1cc2c(cc1OC/C=C\Cn1cc(-c3ccccc3)nn1)N=C[C@@H]1CCCN1C2=O,65.6

# Test system: A-375
# Experiment: Induction of apoptosis in human A375 cells assessed as increase in Bax protein level at 5 uM after 24 hrs by Western blotting analysis
# Format: functional, cell-based
# Conditions: not given
# Method in brief: as §2
row,SMILES,Activity
1,COc1cc2c(cc1OC/C=C\Cn1cc(-c3ccccc3)nn1)N=C[C@@H]1CCCN1C2=O,Active

# Test system: A-375
# Experiment: Induction of apoptosis in human A375 cells assessed as cleavage of PARP after 24 hrs by Western blotting analysis
# Format: functional, cell-based
# Conditions: not given
# Method in brief: as §2
row,SMILES,Activity
1,COc1cc2c(cc1OC/C=C\Cn1cc(-c3ccccc3)nn1)N=C[C@@H]1CCCN1C2=O,Dose-dependent effect

# Test system: A-375
# Experiment: Downregulation of cyclin D1 mRNA expression in human A375 cells at 5 uM after 24 hrs by RT-PCR analysis
# Format: functional, cell-based
# Conditions: not given
# Method in brief: as §4
row,SMILES,Activity
1,COc1cc2c(cc1OC/C=C\Cn1cc(-c3ccccc3)nn1)N=C[C@@H]1CCCN1C2=O,Active

# Test system: A-375
# Experiment: Cytotoxicity against human A375 cells assessed as cell survival at 1 to 5 uM by MTT assay relative to control
# Format: functional, cell-based
# Conditions: TDE = time-dependent effect
# Method in brief: as §3
row,SMILES,Activity
1,COc1cc2c(cc1OC/C=C\Cn1cc(-c3ccccc3)nn1)N=C[C@@H]1CCCN1C2=O,tde

# Test system: A-375
# Experiment: Induction of apoptosis in human A375 cells assessed as decrease in Bcl-2 protein level at 5 uM after 24 hrs by Western blotting analysis
# Format: functional, cell-based
# Conditions: not given
# Method in brief: as §2
row,SMILES,Activity
1,COc1cc2c(cc1OC/C=C\Cn1cc(-c3ccccc3)nn1)N=C[C@@H]1CCCN1C2=O,Active

# Test system: A-375
# Experiment: Cell cycle arrest in human A375 cells assessed as accumulation at S phase after 24 hrs by propidium iodide staining-based flow cytometry (reference value: 11.8 +/- 0.1%)
# Format: functional
# Conditions: not given
row,SMILES,Activity [%]
1,COc1cc2c(cc1OC/C=C\Cn1cc(-c3ccccc3)nn1)N=C[C@@H]1CCCN1C2=O,5.9

# Test system: B16
# Experiment: Cytotoxicity against mouse B16 cells assessed as cell survival at 5 uM after 24 hrs by MTT assay relative to control
# Format: functional
# Conditions: B16, 24 h, read-out: Survival
# Method in brief: as §1
row,SMILES,viability at 5 µM [%]
1,COc1cc2c(cc1O)N=C[C@@H]1CCCN1C2=O,66.8
2,COc1cc2c(cc1OC/C=C\Cn1cc(-c3ccccc3)nn1)N=C[C@@H]1CCCN1C2=O,33.9

# Test system: A-375
# Experiment: Upregulation of p21 mRNA expression in human A375 cells at 5 uM after 24 hrs by RT-PCR analysis
# Format: functional, cell-based
# Conditions: not given
# Method in brief: as §4
row,SMILES,Activity
1,COc1cc2c(cc1OC/C=C\Cn1cc(-c3ccccc3)nn1)N=C[C@@H]1CCCN1C2=O,Active

# Test system: A-375
# Experiment: Cell cycle arrest in human A375 cells assessed as accumulation at G1 phase after 24 hrs by propidium iodide staining-based flow cytometry (reference value: 65.3 +/- 0.1%)
# Format: functional
# Conditions: not given
row,SMILES,Activity [%]
1,COc1cc2c(cc1OC/C=C\Cn1cc(-c3ccccc3)nn1)N=C[C@@H]1CCCN1C2=O,83

# Test system: A-375
# Experiment: Induction of apoptosis in human A375 cells assessed as increase in Bax protein level after 24 hrs by Western blotting analysis
# Format: functional, cell-based
# Conditions: not given
# Method in brief: as §2
row,SMILES,Activity
1,COc1cc2c(cc1OC/C=C\Cn1cc(-c3ccccc3)nn1)N=C[C@@H]1CCCN1C2=O,Dose-dependent effect

# Test system: A-375
# Experiment: Cell cycle arrest in human A375 cells assessed as accumulation at sub-G1 phase after 24 hrs by propidium iodide staining-based flow cytometry (reference value: 7.7 +/- 0.1%)
# Format: functional
# Conditions: not given
row,SMILES,Activity [%]
1,COc1cc2c(cc1OC/C=C\Cn1cc(-c3ccccc3)nn1)N=C[C@@H]1CCCN1C2=O,8.9

# Test system: A2058
# Experiment: Cytotoxicity against human A2058 cells assessed as cell survival at 5 uM after 24 hrs by MTT assay relative to control
# Format: functional
# Conditions: A2058, 24 h, read-out: Survival
# Method in brief: as §1
row,SMILES,viability at 5 µM [%]
1,COc1cc2c(cc1O)N=C[C@@H]1CCCN1C2=O,54.8
2,COc1cc2c(cc1OC/C=C\Cn1cc(-c3ccccc3)nn1)N=C[C@@H]1CCCN1C2=O,45.7

# Test system: A-375
# Experiment: Upregulation of p27 mRNA expression in human A375 cells at 5 uM after 24 hrs by RT-PCR analysis
# Format: functional, cell-based
# Conditions: not given
# Method in brief: as §4
row,SMILES,Activity
1,COc1cc2c(cc1OC/C=C\Cn1cc(-c3ccccc3)nn1)N=C[C@@H]1CCCN1C2=O,Active

# Test system: HEK-293T
# Experiment: Cytotoxicity against human 293T cells assessed as cell survival at 5 uM after 24 hrs by MTT assay relative to control
# Format: functional
# Conditions: read-out: Survival
# Method in brief: as §1
row,SMILES,viability at 5 µM [%]
1,COc1cc2c(cc1O)N=C[C@@H]1CCCN1C2=O,55.2
2,COc1cc2c(cc1OC/C=C\Cn1cc(-c3ccccc3)nn1)N=C[C@@H]1CCCN1C2=O,74.1

# Test system: A-375
# Experiment: Induction of apoptosis in human A375 cells at 5 uM after 24 hrs by AnnexinV-FITC/propidium iodide staining-based fluorimetric analysis (reference value: 2.6%)
# Format: functional
# Conditions: not given
row,SMILES,Activity [%]
1,COc1cc2c(cc1OC/C=C\Cn1cc(-c3ccccc3)nn1)N=C[C@@H]1CCCN1C2=O,23.1

# Test system: A-375
# Experiment: Induction of apoptosis in human A375 cells assessed as decrease in Bcl-2 protein level after 24 hrs by Western blotting analysis
# Format: functional, cell-based
# Conditions: not given
# Method in brief: as §2
row,SMILES,Activity
1,COc1cc2c(cc1OC/C=C\Cn1cc(-c3ccccc3)nn1)N=C[C@@H]1CCCN1C2=O,Dose-dependent effect

# Test system: A-375
# Experiment: Induction of apoptosis in human A375 cells assessed as increase in Bad protein level after 24 hrs by Western blotting analysis
# Format: functional, cell-based
# Conditions: not given
# Method in brief: as §2
row,SMILES,Activity
1,COc1cc2c(cc1OC/C=C\Cn1cc(-c3ccccc3)nn1)N=C[C@@H]1CCCN1C2=O,Dose-dependent effect

# Test system: not listed separately
# Experiment: Cytotoxicity against human RPMI7951 cells assessed as cell survival at 5 uM after 24 hrs by MTT assay relative to control
# Format: functional
# Conditions: RPMI-7951, 24 h, read-out: Survival
# Method in brief: as §1
row,SMILES,viability at 5 µM [%]
1,COc1cc2c(cc1O)N=C[C@@H]1CCCN1C2=O,61.6
2,COc1cc2c(cc1OC/C=C\Cn1cc(-c3ccccc3)nn1)N=C[C@@H]1CCCN1C2=O,55.9

# Test system: Ca9-22
# Experiment: Cytotoxicity against human Ca9-22 cells assessed as cell survival at 5 uM after 24 hrs by MTT assay relative to control
# Format: functional
# Conditions: Ca9-22, 24 h, read-out: Survival
# Method in brief: as §1
row,SMILES,viability at 5 µM [%]
1,COc1cc2c(cc1O)N=C[C@@H]1CCCN1C2=O,94.4
2,COc1cc2c(cc1OC/C=C\Cn1cc(-c3ccccc3)nn1)N=C[C@@H]1CCCN1C2=O,25.6

# Test system: A-375
# Experiment: Induction of apoptosis in human A375 cells assessed as decrease in Bcl-XL protein level after 24 hrs by Western blotting analysis
# Format: functional, cell-based
# Conditions: not given
# Method in brief: as §2
row,SMILES,Activity
1,COc1cc2c(cc1OC/C=C\Cn1cc(-c3ccccc3)nn1)N=C[C@@H]1CCCN1C2=O,Dose-dependent effect

# Test system: A-375
# Experiment: Cytotoxicity against human A375 cells assessed as cell survival at 5 uM after 24 hrs by MTT assay relative to control
# Format: functional
# Conditions: A-375, 24 h, read-out: Survival
# Method in brief: as §1
row,SMILES,viability at 5 µM [%]
1,COc1cc2c(cc1O)N=C[C@@H]1CCCN1C2=O,52.2
2,COc1cc2c(cc1OC/C=C\Cn1cc(-c3ccccc3)nn1)N=C[C@@H]1CCCN1C2=O,22.4

# Test system: A-375
# Experiment: Induction of apoptosis in human A375 cells assessed as increase in Bad protein level at 5 uM after 24 hrs by Western blotting analysis
# Format: functional, cell-based
# Conditions: not given
# Method in brief: as §2
row,SMILES,Activity
1,COc1cc2c(cc1OC/C=C\Cn1cc(-c3ccccc3)nn1)N=C[C@@H]1CCCN1C2=O,Active

# Test system: A-375
# Experiment: Induction of apoptosis in human A375 cells assessed as cleavage of caspase-3 after 24 hrs by Western blotting analysis
# Format: functional, cell-based
# Conditions: not given
# Method in brief: as §2
row,SMILES,Activity
1,COc1cc2c(cc1OC/C=C\Cn1cc(-c3ccccc3)nn1)N=C[C@@H]1CCCN1C2=O,Dose-dependent effect
